Measured values: paper PMC3933949 (Bioorganic & medicinal chemistry, 2012)
“And” between values parts separate entries of the source, which are not always exact repeats. Identical values can stand only once.

How the values were obtained:
[1] = molecular target: T1, recombinant human aromatase (CYP19) (Homo sapiens, UniProt P11511); assay: Fluorescence-based aromatase activity assay; type: biochemical; conditions: for aromatase inhibition (in words): recombinant human aromatase, fluorescence assay; for increase in inhibition potency compared to model compound 1a: ratio of aromatase IC50 values versus 1a
T1 sequence (P11511 1-503): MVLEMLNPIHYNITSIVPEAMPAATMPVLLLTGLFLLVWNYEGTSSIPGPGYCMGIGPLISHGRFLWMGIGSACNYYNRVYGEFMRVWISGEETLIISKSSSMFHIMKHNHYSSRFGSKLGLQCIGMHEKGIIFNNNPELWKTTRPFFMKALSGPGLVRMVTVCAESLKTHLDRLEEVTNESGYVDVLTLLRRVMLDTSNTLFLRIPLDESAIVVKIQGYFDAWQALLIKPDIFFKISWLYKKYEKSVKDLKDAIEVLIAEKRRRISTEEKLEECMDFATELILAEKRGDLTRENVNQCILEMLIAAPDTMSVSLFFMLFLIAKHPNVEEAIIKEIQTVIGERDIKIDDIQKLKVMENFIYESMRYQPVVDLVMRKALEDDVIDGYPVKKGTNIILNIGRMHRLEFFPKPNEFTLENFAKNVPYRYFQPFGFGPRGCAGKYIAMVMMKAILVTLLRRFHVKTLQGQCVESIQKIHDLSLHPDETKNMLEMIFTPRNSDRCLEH
Procedure, shortened: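 Baculovirus/insect-cell-expressed human aromatase with P450 reductase; 3-fold serial dilutions from acetonitrile stocks, preincubated 10 min at 37 °C with NADPH-regenerating cofactor mix (pH 7.5). Enzyme/MFC solution (pH 7.4) was added, then 30 min at 37 °C, Tris stop, fluorescence ex 409/em 530 nm. Interfering compounds: DBF substrate, 2 h, NaOH stop.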

aromatase = conditions: cited from earlier work; for aromatase inhibition of naturally occurring isoflavones (in words): literature background

SMILES: O=C1c2ccccc2OCC1c1ccc(-c2ccccc2)cc1 (stereo not shown) [Compound 1i, 3-(Biphenyl-4-yl)chroman-4-one]
- aromatase inhibition (in words) [1]: no significant inhibition

SMILES: O=C1c2ccccc2OCC1c1cc2ccccc2c2ccccc12 (stereo not shown) [Compound 1j, 3-(Phenanthren-9-yl)chroman-4-one]
- aromatase inhibition (in words) [1]: no significant inhibition

SMILES: O=c1c(-c2ccccc2)coc2ccccc12 [isoflavone, 3-phenylbenzopyrone]
- aromatase inhibition of scaffold (in words) (aromatase; ref 20b): inactive

SMILES: O=c1c(-c2ccc(O)cc2)coc2cc(O)cc(O)c12 [genistein]
- aromatase inhibition of naturally occurring isoflavones (in words) (aromatase): either inactive or weak inhibitors

SMILES: O=c1c(-c2ccc(O)cc2)coc2cc(O)ccc12 [daidzein]
- aromatase inhibition of naturally occurring isoflavones (in words) (aromatase): either inactive or weak inhibitors

SMILES: COc1cc(OC)cc(C2COc3ccccc3C2=O)c1 (stereo not shown) [Compound 2g, 3-(3,5-Dimethoxyphenyl)chroman-4-one]
- increase in inhibition potency compared to model compound 1a [1]: threefold

SMILES: O=C1c2ccccc2OCC1c1ccsc1 (stereo not shown) [Compound 3a, 3-(Thiophen-3-yl)chroman-4-one]
- aromatase inhibition (in words) [1]: did not exhibit a significant increase in potency

SMILES: O=C1c2ccccc2OCC1c1cccnc1 (stereo not shown) [Compound 3b, 3-(Pyridin-3-yl)chroman-4-one]
- increase in inhibition potency compared to model compound 1a [1]: fivefold

SMILES: O=C1c2ccccc2OCC1c1ccc(Oc2ccccc2)cc1 (stereo not shown) [Compound 1h, 3-(4-Phenoxyphenyl)chroman-4-one]
- increase in inhibition potency compared to model compound 1a [1]: 12 fold

SMILES: CC(C)(C)c1ccc2c(c1)C(=O)C(c1ccccc1)CO2 (stereo not shown) [Compound 4d, 6-tert-Butyl-3-phenylchroman-4-one]
- aromatase inhibition (in words) [1]: reduced the binding affinity

SMILES: COc1cc2c(=O)c(-c3ccc(O)cc3)coc2cc1O [glycitein]
- aromatase inhibition of naturally occurring isoflavones (in words) (aromatase): either inactive or weak inhibitors

SMILES: O=C1c2ccccc2OCC1c1ccc(O)c(O)c1 (stereo not shown) [3′,4′-dihydroxyisoflavanone]
- IC50 (aromatase; aromatase, isoflavanone compounds, ref 20b): 200 µM and ≥ 200 µM

SMILES: O=C1c2cc(Cl)ccc2OCC1c1ccccc1 (stereo not shown) [Compound 4b, 6-Chloro-3-phenylchroman-4-one]
- aromatase inhibition (in words) [1]: Enhanced inhibitory effects
